The values that follow come from ChEMBL document CHEMBL1132280, “Discovery of potent and selective SH2 inhibitors of the tyrosine kinase ZAP-70” (J Med Chem, 1999).

As a reminder, the IC50 is the concentration at which inhibition is half-maximal.

Holding throughout (design): species or system Escherichia coli
Experiment [1] has as its target Proto-oncogene tyrosine-protein kinase Src (Homo sapiens, UniProt P12931). Nature of the experiment: Binding affinity against Src SH2 domain.
Experiment [2] addresses Tyrosine-protein kinase SYK (Homo sapiens, UniProt P43405). The experiment in a line: Binding affinity against Syk protein tyrosine kinase SH2 domain.
Experiment [3] has as its target Growth factor receptor-bound protein 2 (Homo sapiens, UniProt P62993). The experiment in a line: Binding affinity against Growth factor receptor bound protein 2. In a few lines: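 Fluorescence polarization competition assay using human Grb2 SH2 (residues 55–152), expressed in E. coli BL21(DE3) and purified on phosphotyrosine-agarose. Compounds were serially diluted 1:2 across 1000–0.04 μM in 20 mM phosphate pH 7.4 with 100 mM NaCl, 10 mM DTT, 4% DMSO, 1 mM EDTA and 0.1% bovine γ-globulin. They were added to 1.25 µM protein premixed with 20 nM fluorescein-labelled peptide (ex 485/em 530 nm). IC50 was taken from percent tracer bound relative to vehicle, as the mean of ≥3 experiments.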

Sequence of Growth factor receptor-bound protein 2 (P62993 whole entry, the tested form may be a part): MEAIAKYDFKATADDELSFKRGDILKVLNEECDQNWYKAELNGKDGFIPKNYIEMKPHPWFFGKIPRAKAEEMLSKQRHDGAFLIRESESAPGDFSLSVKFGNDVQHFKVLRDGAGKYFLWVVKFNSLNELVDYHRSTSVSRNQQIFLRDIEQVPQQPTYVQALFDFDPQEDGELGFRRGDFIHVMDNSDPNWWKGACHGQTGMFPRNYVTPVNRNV
Sequence of Proto-oncogene tyrosine-protein kinase Src (P12931 2-536 limits assumed): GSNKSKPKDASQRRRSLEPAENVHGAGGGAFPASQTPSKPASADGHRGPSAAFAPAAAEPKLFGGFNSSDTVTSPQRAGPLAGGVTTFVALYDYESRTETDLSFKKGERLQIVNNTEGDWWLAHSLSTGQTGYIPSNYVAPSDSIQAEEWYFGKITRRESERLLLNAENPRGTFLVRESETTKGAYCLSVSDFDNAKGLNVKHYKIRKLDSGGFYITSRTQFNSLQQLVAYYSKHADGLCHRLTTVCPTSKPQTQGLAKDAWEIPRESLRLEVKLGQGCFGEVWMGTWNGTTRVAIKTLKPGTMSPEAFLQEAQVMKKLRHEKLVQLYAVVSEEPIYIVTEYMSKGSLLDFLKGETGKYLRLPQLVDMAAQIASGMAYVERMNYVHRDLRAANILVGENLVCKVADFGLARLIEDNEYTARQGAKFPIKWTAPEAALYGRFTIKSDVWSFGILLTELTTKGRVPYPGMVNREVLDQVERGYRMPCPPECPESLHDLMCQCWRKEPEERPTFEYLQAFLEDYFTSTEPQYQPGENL

`CC(=O)N[C@@H](Cc1ccc(OP(=O)(O)O)cc1)C(=O)N[C@@H](CCC(N)=O)c1nc(Cc2ccc(C(C)C)cc2)no1`: the half-inhibitory concentration (IC50) was 96 µM in experiment [1] and greater than 500 µM in experiment [2].
On to `CC(=O)N[C@@H](Cc1ccc(OP(=O)(O)O)cc1)C(=O)N[C@@H](CCC(N)=O)c1nc(Cc2ccc(Cl)cc2)no1`, for which the half-maximal inhibitory concentration (IC50) in experiment [1] was 205 µM; in experiment [2], greater than 500 µM.
On the same counts, the results for `CC(=O)N[C@@H](Cc1ccc(OP(=O)(O)O)cc1)C(=O)N[C@@H](C)c1nc(Cc2ccc(Cl)cc2)no1` are 66 µM and greater than 500 µM.
As for `C[C@H](NC(=O)[C@H](Cc1ccc(OP(=O)(O)O)cc1)NC(=O)Cc1ccccc1)c1nc(Cc2ccc(C(F)(F)F)cc2)no1`, the IC50 is 123 µM in experiment [1] and greater than 500 µM in experiment [2].
`CC(=O)N[C@@H](Cc1ccc(OP(=O)(O)O)cc1)C(=O)N[C@@H](C)c1nc(Cc2ccc(Cl)c(Cl)c2)no1`: the IC50 in experiment [3] is greater than 500 µM; in experiment [1], 72 µM; in experiment [2] it was greater than 500 µM.
As to `CC(=O)N[C@@H](Cc1ccc(OP(=O)(O)O)cc1)C(=O)N[C@@H](CCc1ccccc1)c1nc(Cc2ccc(Cl)c(Cl)c2)no1`, the IC50 amounted to 340 µM in experiment [3], 60 µM in experiment [1] and 250 µM in experiment [2].
In the case of `CC(=O)N[C@@H](Cc1ccc(OP(=O)(O)O)cc1)C(=O)N[C@@H](C)c1nc(Cc2ccc(Br)cc2)no1`, the half-inhibitory concentration (IC50) is 31 µM in experiment [1] and greater than 500 µM in experiment [2].
As to `CC(=O)N[C@@H](Cc1ccc(OP(=O)(O)O)cc1)C(=O)N[C@@H](CCC(N)=O)c1nc(Cc2ccc3ccccc3c2)no1`, the IC50 in experiment [3] is 327 µM; in experiment [1] it was 274 µM; in experiment [2], greater than 500 µM.
As for `CC(=O)N[C@@H](Cc1ccc(OP(=O)(O)O)cc1)C(=O)N[C@@H](C)c1nc(Cc2ccc(I)c(Cl)c2)no1`, the IC50 in experiment [1] worked out at 50 µM; in experiment [2], 464 µM.
On the same counts, the results for `CC(=O)N[C@@H](Cc1ccc(OP(=O)(O)O)cc1)C(=O)N[C@@H](C)c1nc(Cc2ccc(Br)c(Br)c2)no1` are 39 µM and greater than 500 µM.
Consider `CC(=O)N[C@@H](Cc1ccc(OP(=O)(O)O)cc1)C(=O)N[C@@H](C)c1nc(Cc2ccc(F)cc2)no1`, for which the IC50 was 200 µM in experiment [1] and greater than 500 µM in experiment [2].
On the same counts, the results for `CC(=O)N[C@@H](Cc1ccc(OP(=O)(O)O)cc1)C(=O)N[C@@H](C)c1nc(Cc2cccc(Cl)c2)no1` are 68 µM and greater than 500 µM.
Consider `CC(=O)N[C@@H](Cc1ccc(OP(=O)(O)O)cc1)C(=O)N[C@@H](CO)c1nc(Cc2ccc(Br)cc2)no1`, for which the results for the concentration for half-maximal inhibition (IC50) in experiment [1] and in experiment [2] were 32 µM and greater than 500 µM, respectively.
Taken in the same sequence, the figures for `CC(=O)N[C@@H](Cc1ccc(OP(=O)(O)O)cc1)C(=O)N[C@@H](CCC(N)=O)c1nc(Cc2ccc(C)cc2)no1` were 292 µM and greater than 500 µM.
On the same counts, the results for `CC(=O)N[C@@H](Cc1ccc(OP(=O)(O)O)cc1)C(=O)N[C@@H](CC(N)=O)c1nc(Cc2ccc(C(F)(F)F)cc2)no1` are greater than 500 µM and greater than 500 µM.
On the same counts, the results for `CC(=O)N[C@@H](Cc1ccc(OP(=O)(O)O)cc1)C(=O)N[C@@H](C)c1nc(Cc2ccc(Cl)c(Br)c2)no1` are 45 µM and greater than 500 µM.
In the case of `CC(=O)N[C@@H](Cc1ccc(OP(=O)(O)O)cc1)C(=O)N[C@@H](C)c1nc(Cc2ccc(I)cc2)no1`, the figures for the 50% inhibitory concentration (IC50) in experiment [1] and in experiment [2] were 18 µM and 472 µM, respectively.
With `CC(=O)N[C@@H](Cc1ccc(OP(=O)(O)O)cc1)C(=O)N[C@@H](C)c1nc(Cc2ccc3ccccc3c2)no1`, the IC50 in experiment [3] is greater than 500 µM; in experiment [1], 64 µM; in experiment [2], greater than 500 µM.
Take `C[C@H](NC(=O)[C@H](Cc1ccc(OP(=O)(O)O)cc1)NC(=O)Cc1cccs1)c1nc(Cc2ccc(C(F)(F)F)cc2)no1`: the IC50 in experiment [1] is 143 µM; in experiment [2], greater than 500 µM.
Taken in the same sequence, the figures for `CC(=O)N[C@@H](Cc1ccc(OP(=O)(O)O)cc1)C(=O)N[C@@H](CO)c1nc(Cc2ccc(I)cc2)no1` were 37 µM and 452 µM.
Turning to `COc1ccc(CC(=O)N[C@@H](Cc2ccc(OP(=O)(O)O)cc2)C(=O)N[C@@H](C)c2nc(Cc3ccc(C(F)(F)F)cc3)no2)cc1`, the figures for the IC50 in experiment [1] and in experiment [2] were 87 µM and greater than 500 µM, respectively.
Taken in the same sequence, the figures for `CC(=O)N[C@@H](Cc1ccc(OP(=O)(O)O)cc1)C(=O)N[C@@H](Cc1c[nH]c2ccccc12)c1nc(Cc2ccc(C(F)(F)F)cc2)no1` were 92 µM and greater than 500 µM.
In the case of `C[C@H](NC(=O)[C@H](Cc1ccc(OP(=O)(O)O)cc1)NC(=O)Cc1c[nH]c2ccccc12)c1nc(Cc2ccc(C(F)(F)F)cc2)no1`, the results for the IC50 in experiment [1] and in experiment [2] were 62 µM and 433 µM, respectively.
Taken in the same sequence, the figures for `C[C@H](NC(=O)[C@H](Cc1ccc(OP(=O)(O)O)cc1)NC(=O)Cc1ccc2ccccc2c1)c1nc(Cc2ccc(C(F)(F)F)cc2)no1` were 49 µM and 302 µM.
Taken in the same sequence, the figures for `CC(=O)N[C@@H](Cc1ccc(OP(=O)(O)O)cc1)C(=O)N[C@@H](C)c1nc(Cc2ccc(I)c(Br)c2)no1` were 40 µM and greater than 500 µM.
Taken in the same sequence, the figures for `CC(=O)N[C@@H](Cc1ccc(OP(=O)(O)O)cc1)C(=O)N[C@@H](CO)c1nc(Cc2ccc(Cl)cc2)no1` were 149 µM and greater than 500 µM.
`CC(=O)N[C@@H](Cc1ccc(OP(=O)(O)O)cc1)C(=O)N[C@@H](CCC(N)=O)c1nc(Cc2cccc(Cl)c2)no1`: the IC50 in experiment [1] was 259 µM; in experiment [2], greater than 500 µM.
Taken in the same sequence, the figures for `CC(=O)N[C@@H](Cc1ccc(OP(=O)(O)O)cc1)C(=O)N[C@@H](CO)c1nc(Cc2ccc(F)cc2)no1` were 132 µM and greater than 500 µM.
On the same counts, the results for `C[C@H](NC(=O)[C@H](Cc1ccc(OP(=O)(O)O)cc1)NC(=O)Cc1ccc(F)c(F)c1)c1nc(Cc2ccc(C(F)(F)F)cc2)no1` are 130 µM and 397 µM.
Taken in the same sequence, the figures for `CC(=O)N[C@@H](Cc1ccc(OP(=O)(O)O)cc1)C(=O)N[C@@H](C)c1nc(Cc2cccc(C(F)(F)F)c2)no1` were 115 µM and greater than 500 µM.
`CC(=O)N[C@@H](CC(N)=O)C(=O)N[C@@H](CCC(N)=O)C(=O)N[C@@H](CC(C)C)C(=O)N[C@@H](Cc1ccc(OP(=O)(O)O)cc1)C(=O)N[C@@H](CC(N)=O)C(=O)N[C@@H](CCC(=O)O)C(=O)N[C@@H](CC(C)C)C(=O)N[C@@H](CC(N)=O)C(=O)N[C@@H](CC(C)C)C(=O)NCC(=O)N[C@@H](CCCN=C(N)N)C(=O)N[C@@H](CCCN=C(N)N)C(=O)N[C@@H](CCC(=O)O)C(=O)N[C@@H](CCC(=O)O)C(=O)N[C@@H](Cc1ccc(OP(=O)(O)O)cc1)C(=O)N[C@@H](CC(=O)O)C(=O)N[C@H](C(=O)N[C@@H](CC(C)C)C(=O)N[C@@H](CC(=O)O)C(N)=O)C(C)C`: in experiment [1], the IC50 was 20 µM.
For the compound `CC(=O)N[C@@H](Cc1ccc(OP(=O)(O)O)cc1)C(=O)N[C@@H](CCC(N)=O)c1nc(Cc2cccc3ccccc23)no1`, the IC50 was 135 µM in experiment [1] and greater than 500 µM in experiment [2].
Taken in the same sequence, the figures for `CC(=O)N[C@@H](Cc1ccc(OP(=O)(O)O)cc1)C(=O)N[C@@H](C)c1nc(Cc2ccc(C)cc2)no1` were 65 µM and greater than 500 µM.
On the same counts, the results for `CC[C@H](NC(=O)[C@H](Cc1ccc(OP(=O)(O)O)cc1)NC(C)=O)c1nc(Cc2ccc(C(F)(F)F)cc2)no1` are 98 µM and greater than 500 µM.
